Data reported in ChEMBL document CHEMBL4715736, “Identification of anticancer agents based on the thieno[2,3-b]pyridine and 1H-pyrazole molecular scaffolds” (2016).

Columns and labels:
Type in all cases: functional
Details in all cases: read-out: Activity
[1] = system: SW-620; assay: Growth inhibition of human SW-620 cells assessed as cell growth at 0.01 uM incubated for 48 hrs by sulforhodamine B assay relative to control
[2] = system: CAKI-1; assay: Growth inhibition of human CAKI-1 cells assessed as cell growth at 0.01 uM incubated for 48 hrs by sulforhodamine B assay relative to control
In short: (§1)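 NCI Developmental Therapeutics Program NCI60 panel. Compounds that were active in the 10 µM one-dose screen went on to dose–response testing. Growth at each concentration is expressed relative to untreated control (100%). GI50 (concentration giving 50% of maximal inhibition of proliferation) and TGI (concentration giving total growth inhibition) were derived from the curves.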

[3] = system: UO-31; assay: Growth inhibition of human UO-31 cells assessed as cell growth at 0.1 uM incubated for 48 hrs by sulforhodamine B assay relative to control
[4] = system: MDA-MB-231; assay: Growth inhibition of human MDA-MB-231 cells assessed as cell growth at 0.1 uM incubated for 48 hrs by sulforhodamine B assay relative to control
[5] = system: MDA-MB-468; assay: Growth inhibition of human MDA-MB-468 cells assessed as cell growth at 0.1 uM incubated for 48 hrs by sulforhodamine B assay relative to control
[6] = system: CCRF-CEM; assay: Growth inhibition of human CCRF-CEM cells assessed as cell growth at 10 uM incubated for 48 hrs by sulforhodamine B assay relative to control; in short: as §1
[7] = system: K562; assay: Growth inhibition of human K562 cells assessed as cell growth at 10 uM incubated for 48 hrs by sulforhodamine B assay relative to control
In short: (§2)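 Submitted to the NCI Developmental Therapeutics Program for the NCI60 human tumour cell line panel. First screen at a single 10 µM concentration. Read-out is growth relative to untreated control cells set at 100%.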

[8] = system: A549; assay: Growth inhibition of human A549/ATCC cells assessed as cell growth at 10 uM incubated for 48 hrs by sulforhodamine B assay relative to control; in short: as §1
[9] = system: HOP-62; assay: Growth inhibition of human HOP-62 cells assessed as cell growth at 10 uM incubated for 48 hrs by sulforhodamine B assay relative to control; in short: as §2
[10] = system: HOP-92; assay: Growth inhibition of human HOP-92 cells assessed as cell growth at 10 uM incubated for 48 hrs by sulforhodamine B assay relative to control; in short: as §2
[11] = system: NCI-H23; assay: Growth inhibition of human NCI-H23 cells assessed as cell growth at 10 uM incubated for 48 hrs by sulforhodamine B assay relative to control; in short: as §2
[12] = system: NCI-H522; assay: Growth inhibition of human NCI-H522 cells assessed as cell growth at 10 uM incubated for 48 hrs by sulforhodamine B assay relative to control; in short: as §2
[13] = system: COLO 205; assay: Growth inhibition of human COLO 205 cells assessed as cell growth at 10 uM incubated for 48 hrs by sulforhodamine B assay relative to control; in short: as §1
[14] = system: HCT-15; assay: Growth inhibition of human HCT-15 cells assessed as cell growth at 10 uM incubated for 48 hrs by sulforhodamine B assay relative to control; in short: as §2
[15] = system: HT-29; assay: Growth inhibition of human HT-29 cells assessed as cell growth at 10 uM incubated for 48 hrs by sulforhodamine B assay relative to control; in short: as §2
[16] = system: SF-268; assay: Growth inhibition of human SF-268 cells assessed as cell growth at 10 uM incubated for 48 hrs by sulforhodamine B assay relative to control
In short: (§3)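 Run by the NCI Developmental Therapeutics Program as part of its 60-line human tumour panel. Each compound tested at a single 10 µM dose. Growth expressed as % relative to untreated control cells (100%).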

[17] = system: SNB-19; assay: Growth inhibition of human SNB-19 cells assessed as cell growth at 10 uM incubated for 48 hrs by sulforhodamine B assay relative to control; in short: as §3
[18] = system: SNB-75; assay: Growth inhibition of human SNB-75 cells assessed as cell growth at 10 uM incubated for 48 hrs by sulforhodamine B assay relative to control; in short: as §3
[19] = system: U-251; assay: Growth inhibition of human U-251 cells assessed as cell growth at 10 uM incubated for 48 hrs by sulforhodamine B assay relative to control; in short: as §3
[20] = system: M14; assay: Growth inhibition of human M14 cells assessed as cell growth at 10 uM incubated for 48 hrs by sulforhodamine B assay relative to control; in short: as §2
[21] = system: SK-MEL-2; assay: Growth inhibition of human SK-MEL-2 cells assessed as cell growth at 10 uM incubated for 48 hrs by sulforhodamine B assay relative to control; in short: as §3
[22] = system: UACC-257; assay: Growth inhibition of human UACC-257 cells assessed as cell growth at 10 uM incubated for 48 hrs by sulforhodamine B assay relative to control; in short: as §3
[23] = system: UACC-62; assay: Growth inhibition of human UACC-62 cells assessed as cell growth at 10 uM incubated for 48 hrs by sulforhodamine B assay relative to control; in short: as §3
[24] = system: IGROV-1; assay: Growth inhibition of human IGROV-1 cells assessed as cell growth at 10 uM incubated for 48 hrs by sulforhodamine B assay relative to control; in short: as §2
[25] = system: OVCAR-8; assay: Growth inhibition of human OVCAR-8 cells assessed as cell growth at 10 uM incubated for 48 hrs by sulforhodamine B assay relative to control; in short: as §3
[26] = system: SK-OV-3; assay: Growth inhibition of human SK-OV-3 cells assessed as cell growth at 10 uM incubated for 48 hrs by sulforhodamine B assay relative to control; in short: as §3
[27] = system: A498; assay: Growth inhibition of human A498 cells assessed as cell growth at 10 uM incubated for 48 hrs by sulforhodamine B assay relative to control; in short: as §1
[28] = system: CAKI-1; assay: Growth inhibition of human CAKI-1 cells assessed as cell growth at 10 uM incubated for 48 hrs by sulforhodamine B assay relative to control; in short: as §1
[29] = system: TK-10; assay: Growth inhibition of human TK-10 cells assessed as cell growth at 10 uM incubated for 48 hrs by sulforhodamine B assay relative to control; in short: as §3
[30] = system: MDA-MB-231; assay: Growth inhibition of human MDA-MB-231 cells assessed as cell growth at 10 uM incubated for 48 hrs by sulforhodamine B assay relative to control; in short: as §2
[31] = system: BT-549; assay: Growth inhibition of human BT-549 cells assessed as cell growth at 10 uM incubated for 48 hrs by sulforhodamine B assay relative to control
In short: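 NCI Developmental Therapeutics Program NCI60 human tumour cell line panel, one-dose primary screen with every compound at 10 µM. Growth is expressed as % of untreated control cells (100%).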

[32] = system: MOLT-4; assay: Growth inhibition of human MOLT-4 cells assessed as cell growth at 100 uM incubated for 48 hrs by sulforhodamine B assay relative to control
[33] = system: NCI-H522; assay: Growth inhibition of human NCI-H522 cells assessed as cell growth at 100 uM incubated for 48 hrs by sulforhodamine B assay relative to control
[34] = system: OVCAR-3; assay: Growth inhibition of human OVCAR-3 cells assessed as cell growth at 100 uM incubated for 48 hrs by sulforhodamine B assay relative to control
[35] = system: NCI/ADR-RES; assay: Growth inhibition of human NCI/ADR-RES cells assessed as cell growth at 100 uM incubated for 48 hrs by sulforhodamine B assay relative to control

Compound | growth at 0.01 µM [1] | growth at 0.01 µM [2] | growth at 0.1 µM [3] | growth at 0.1 µM [4] | growth at 0.1 µM [5] | growth at 10 µM [6] | growth at 10 µM [7] | growth at 10 µM [8] | growth at 10 µM [9] | growth at 10 µM [10] | growth at 10 µM [11] | growth at 10 µM [12] | growth at 10 µM [14] | growth at 10 µM [15] | growth at 10 µM [16] | growth at 10 µM [17] | growth at 10 µM [19] | growth at 10 µM [20] | growth at 10 µM [21] | growth at 10 µM [22] | further results
COc1cccc(NC(=O)c2sc3nc4c(cc3c2N)CN(Cc2ccccc2)CC4)c1 | 100% | 87% | 92% | 98% | 89% | 76% | 16% | 22% | -17% | 23% | 43% | 61% | 30% | 16% | 18% | 35% | 21% | 56% | 51% | 44% | growth at 10 µM [13]: 44%; growth at 10 µM [18]: -38%; growth at 10 µM [23]: 31%; growth at 10 µM [24]: 67%; growth at 10 µM [25]: 28%; growth at 10 µM [26]: 11%; growth at 10 µM [27]: 29%; growth at 10 µM [28]: 53%; growth at 10 µM [29]: 28%; growth at 10 µM [30]: 54%; growth at 10 µM [31]: 23%; growth at 100 µM [32]: 13%; growth at 100 µM [33]: 1%; growth at 100 µM [34]: -60%; growth at 100 µM [35]: -26%
Cc1cc(C)c(NC(=O)c2sc3nc4c(cc3c2N)CN(Cc2ccccc2)CC4)c(C)c1 | 95% | 88% | 88% | 101% | 78% | 12% | 13% | 25% | 46% | 12% | 27% | -13% | 12% | 3% | 42% | 44% | 26% | 17% | 34% | 44% | growth at 10 µM [23]: 37%; growth at 10 µM [24]: 42%; growth at 10 µM [25]: 30%; growth at 10 µM [26]: 36%; growth at 10 µM [27]: -7%; growth at 10 µM [28]: 18%; growth at 10 µM [29]: 31%; growth at 10 µM [30]: 38%; growth at 10 µM [31]: 30%; growth at 100 µM [32]: 10%; growth at 100 µM [33]: -29%; growth at 100 µM [34]: -47%; growth at 100 µM [35]: -11%
Nc1c(C(=O)Nc2ccccc2)sc2nc3c(cc12)CN(Cc1ccccc1)CC3 | 98% | 93% | 83% | 100% | 98% | 84% | 48% | 55% | 26% | 13% | 63% | 70% | 66% | 77% | 38% | 59% | 56% | 64% | 70% | 67% | growth at 10 µM [13]: 66%; growth at 10 µM [18]: -54%; growth at 10 µM [23]: 57%; growth at 10 µM [24]: 74%; growth at 10 µM [25]: 59%; growth at 10 µM [26]: 12%; growth at 10 µM [27]: -17%; growth at 10 µM [28]: 56%; growth at 10 µM [29]: 19%; growth at 10 µM [30]: 37%; growth at 10 µM [31]: 65%; growth at 100 µM [32]: 18%; growth at 100 µM [33]: 31%; growth at 100 µM [34]: 20%; growth at 100 µM [35]: 29%
Cc1cccc(NC(=O)c2sc3nc4c(cc3c2N)C(=O)CCC4)c1 | 94% | 89% | 81% | 76% | 45% | 24% | 16% | 23% | 8% | 35% | 28% | -22% | 18% | -1% | 33% | 29% | 6% | 4% | 13% | 37% | growth at 10 µM [13]: -21%; growth at 10 µM [18]: 4.87%; growth at 10 µM [23]: 14%; growth at 10 µM [24]: -4.52%; growth at 10 µM [25]: 37%; growth at 10 µM [26]: 3%; growth at 10 µM [27]: -12.2%; growth at 10 µM [28]: 26%; growth at 10 µM [29]: 57%; growth at 10 µM [30]: 20%; growth at 10 µM [31]: 32%; growth at 100 µM [32]: 6%; growth at 100 µM [33]: -27%; growth at 100 µM [34]: -23%; growth at 100 µM [35]: -3%
